Source: ChEMBL document CHEMBL1914438, “Synthesis and biological activity of novel N-cycloalkyl-(cycloalkylaryl)-2-[(3-R-2-oxo-2H-[1,2,4]triazino[2,3-c]quinazoline-6-yl)thio]acetamides” (2011)
The source made the active and inactive calls. The rule behind the calls is not given here.

Tests used:
[1] = test system: Photobacterium leiognathi; assay: Antibacterial activity against Photobacterium leiognathi Sh1 assessed as inhibition of bacterial luminescence at 0.1 mg/mL after 10 mins by bioluminometry-based acute action test; assay type: functional; design: scale not given: the % may be the effect or the level left
Method in brief: (§1)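 Marine P. leiognathi Sh1 (Azov Sea shrimp isolate) diluted in chloride solution to 10^5 cells/mL; compounds suspended in DMSO mixed with 1 mL bacterial suspension. Acute test: 10 min at 25 °C, then bioluminescence measured by bioluminometer as % of compound-free control. Tetracycline reference.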

[2] = test system: Photobacterium leiognathi; assay: Antibacterial activity against Photobacterium leiognathi Sh1 assessed as inhibition of bacterial luminescence at 0.1 mg/mL after 10 mins by bioluminometry-based chronic action test; assay type: functional; design: scale not given: the % may be the effect or the level left; conditions: in the assay text read “after 16 to 18 hrs” for “after 10 mins”
Method in brief: (§2)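 Chronic (growth plus luminescence) test with P. leiognathi Sh1 at 10^5 cells/mL in chloride solution, compounds added in DMSO. After 10 min at 25 °C, growth medium added at 1:50 and the mix incubated 16–18 h at 30 °C. Luminescence then measured by bioluminometer as % of untreated control. Tetracycline reference.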

[3] = test system: Photobacterium leiognathi; assay: Antibacterial activity against Photobacterium leiognathi Sh1 assessed as inhibition of bacterial luminescence at 0.25 mg/mL after 10 mins by bioluminometry-based chronic action test; assay type: functional; design: scale not given: the % may be the effect or the level left; conditions: in the assay text read “after 16 to 18 hrs” for “after 10 mins”; method in brief: as §2
[4] = test system: Photobacterium leiognathi; assay: Antibacterial activity against Photobacterium leiognathi Sh1 at 0.1 to 0.25 ug/mL; assay type: functional, organism-based
Escherichia coli [5] = assay: Antibacterial activity against Escherichia coli at 1 to 5 mg/mL after 24 hrs by stiff-plate agar-diffusion method; assay type: functional, organism-based
Method in brief: (§3)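 Agar diffusion (stiff plate) with test substances at 5 mg/mL in grooves, allowed to diffuse into nutrient agar; inoculum 10^9 c.f.u./mL; bacteria incubated 24 h at 35 °C. Read-out: inhibition zone diameter (not sensitive 11–15 mm, sensitive 16–25 mm, highly sensitive >25 mm). Vancomycin and oxacillin as standards; three repeats.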

Staphylococcus aureus [6] = assay: Antibacterial activity against Staphylococcus aureus at 1 to 5 mg/mL after 24 hrs by stiff-plate agar-diffusion method; assay type: functional, organism-based; method in brief: as §3
Mycobacterium [7] = assay: Antibacterial activity against Mycobacterium luteum at 1 to 5 mg/mL after 24 hrs by stiff-plate agar-diffusion method; assay type: functional, organism-based; method in brief: as §3
Yamadazyma tenuis [8] = assay: Antifungal activity against Candida tenuis at 1 to 5 mg/mL after 48 to 72 hrs by stiff-plate agar-diffusion method; assay type: functional, organism-based
Method in brief: (§4)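 Fungal plates run by stiff-plate agar diffusion, substances applied to grooves at 5 mg/mL; 10^9 c.f.u./mL cells; incubation 48–72 h at 28–30 °C. Inhibition zone diameter scored (11–15 mm not sensitive, 16–25 mm sensitive, >25 mm highly sensitive). Nystatin standard; experiments done three times.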

Aspergillus niger [9] = assay: Antifungal activity against Aspergillus niger at 1 to 5 mg/mL after 48 to 72 hrs by stiff-plate agar-diffusion method; assay type: functional, organism-based; method in brief: as §4
CCRF-CEM = assay: Cytotoxicity against human CCRF-CEM cells assessed as cell growth at 10^-5 M after 48 hrs by SRB assay; assay type: functional; conditions: read-out: Activity
Method in brief: (§5)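 NCI 60-cell-line one-dose primary screen: cells inoculated and preincubated 24–48 h, then test agent added at a single 10^-5 M concentration for a further 48 h. Endpoint is sulforhodamine B protein staining read spectrophotometrically. Reported as percent growth relative to untreated control cells.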

SNB-75 = assay: Cytotoxicity against human SNB75 cells assessed as cell growth at 10^-5 M after 48 hrs by SRB assay; assay type: functional; conditions: SNB-75, 48 h, read-out: Activity
Method in brief: (§6)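 NCI human tumor cell line panel from nine cancer types. Each line was inoculated and preincubated 24–48 h, then exposed to a single concentration (10^-5 M) for 48 h. Growth was read by sulforhodamine B protein staining, measured spectrophotometrically. Value reported as percent growth of treated cells relative to untreated controls.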

UO-31 = assay: Cytotoxicity against human UO31 cells assessed as cell growth at 10^-5 M after 48 hrs by SRB assay; assay type: functional; conditions: UO-31, 48 h, read-out: Activity; method in brief: as §6
PC-3 = assay: Cytotoxicity against human PC3 cells assessed as cell growth at 10^-5 M after 48 hrs by SRB assay; assay type: functional; conditions: PC-3, 48 h, read-out: Activity; method in brief: as §6
K562 = assay: Cytotoxicity against human K562 cells assessed as cell growth at 10^-5 M after 48 hrs by SRB assay; assay type: functional; conditions: K562, 48 h, read-out: Activity; method in brief: as §5
SR = assay: Cytotoxicity against human SR cells assessed as cell growth at 10^-5 M after 48 hrs by SRB assay; assay type: functional; conditions: read-out: Activity; method in brief: as §6
A549 = assay: Cytotoxicity against human A549 cells assessed as cell growth at 10^-5 M after 48 hrs by SRB assay; assay type: functional; conditions: A549, 48 h, read-out: Activity; method in brief: as §5
U-251 = assay: Cytotoxicity against human U251 cells assessed as cell growth at 10^-5 M after 48 hrs by SRB assay; assay type: functional; conditions: U-251, 48 h, read-out: Activity; method in brief: as §6
M14 = assay: Cytotoxicity against human M14 cells assessed as cell growth at 10^-5 M after 48 hrs by SRB assay; assay type: functional; conditions: M14, 48 h, read-out: Activity; method in brief: as §5
UACC-257 = assay: Cytotoxicity against human UACC257 cells assessed as cell growth at 10^-5 M after 48 hrs by SRB assay; assay type: functional; conditions: UACC-257, 48 h, read-out: Activity; method in brief: as §6
SK-OV-3 = assay: Cytotoxicity against human SKOV3 cells assessed as cell growth at 10^-5 M after 48 hrs by SRB assay; assay type: functional; conditions: SK-OV-3, 48 h, read-out: Activity; method in brief: as §6
[10] = test system: Photobacterium leiognathi; assay: Antibacterial activity against Photobacterium leiognathi Sh1 assessed as inhibition of bacterial luminescence at 0.025 mg/mL after 10 mins by bioluminometry-based chronic action test; assay type: functional; design: scale not given: the % may be the effect or the level left; conditions: in the assay text read “after 16 to 18 hrs” for “after 10 mins”; method in brief: as §2
[11] = test system: Photobacterium leiognathi; assay: Antibacterial activity against Photobacterium leiognathi Sh1 assessed as inhibition of bacterial luminescence at 0.25 mg/mL after 10 mins by bioluminometry-based acute action test; assay type: functional; design: scale not given: the % may be the effect or the level left; method in brief: as §1
[12] = test system: Photobacterium leiognathi; assay: Antibacterial activity against Photobacterium leiognathi Sh1 assessed as inhibition of bacterial luminescence at 0.025 mg/mL after 10 mins by bioluminometry-based acute action test; assay type: functional; design: scale not given: the % may be the effect or the level left; method in brief: as §1
Escherichia coli [13] = assay: Antibacterial activity against Escherichia coli assessed as zone of inhibition at 0.01 mg/mL after 24 hrs by stiff-plate agar-diffusion method; assay type: functional; conditions: read-out: DIZ
Method in brief: (§7)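 Stiff-plate agar diffusion. Inoculum 10^9 c.f.u./mL. Compounds were streaked across grooves in the agar nutrient plate and left to diffuse. Plates were incubated 24 h at 35 °C. Read-out was inhibition zone diameter: 11–15 mm not sensitive, 16–25 mm sensitive, >25 mm highly sensitive. Vancomycin and oxacillin were the standards. Three repeats.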

Staphylococcus aureus [14] = assay: Antibacterial activity against Staphylococcus aureus assessed as zone of inhibition at 0.01 mg/mL after 24 hrs by stiff-plate agar-diffusion method; assay type: functional; conditions: read-out: DIZ; method in brief: as §7
Mycobacterium [15] = assay: Antibacterial activity against Mycobacterium luteum assessed as zone of inhibition at 0.01 mg/mL after 24 hrs by stiff-plate agar-diffusion method; assay type: functional; conditions: read-out: DIZ; method in brief: as §7
Yamadazyma tenuis [16] = assay: Antifungal activity against Candida tenuis assessed as zone of inhibition at 0.01 mg/mL after 48 to 72 hrs by stiff-plate agar-diffusion method; assay type: functional; conditions: read-out: DIZ
Method in brief: (§8)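 Fungi were tested by stiff-plate agar diffusion from a 10^9 c.f.u./mL inoculum. Compounds were placed in agar grooves and allowed to diffuse. Incubation was 48–72 h at 28–30 °C. Inhibition zone diameter was scored as not sensitive (11–15 mm), sensitive (16–25 mm) or highly sensitive (>25 mm). Nystatin was the standard. Experiments were done in triplicate.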

Aspergillus niger [17] = assay: Antifungal activity against Aspergillus niger assessed as zone of inhibition at 0.01 mg/mL after 48 to 72 hrs by stiff-plate agar-diffusion method; assay type: functional; conditions: read-out: DIZ; method in brief: as §8
[18] = test system: Photobacterium leiognathi; assay: Antibacterial activity against Photobacterium leiognathi Sh1 assessed as inhibition of bacterial luminescence at 0.025 mg/mL after 16 to 18 hrs by bioluminometry-based chronic action test; design: scale not given: the % may be the effect or the level left

## O=C(O)CSc1nc2ccccc2c2nc(=O)c(-c3ccccc3)nn12
[1]
  Activity: 75%
[2]
  Activity: 40.9%
[3]
  Activity: 3.6%
[4]
  Activity: inactive
Escherichia coli [5]
  Activity: inactive
Staphylococcus aureus [6]
  Activity: inactive
Mycobacterium [7]
  Activity: inactive
Yamadazyma tenuis [8]
  Activity: inactive
Aspergillus niger [9]
  Activity: inactive
CCRF-CEM
  growth at 10 µM: 92.5%
SNB-75
  growth at 10 µM: 86.6%
UO-31
  growth at 10 µM: 89%
PC-3
  growth at 10 µM: 90.8%
K562
  growth at 10 µM: 92%
SR
  growth at 10 µM: 91.9%
A549
  growth at 10 µM: 82.5%
U-251
  growth at 10 µM: 91.4%
M14
  growth at 10 µM: 96.8%
UACC-257
  growth at 10 µM: 93.2%
SK-OV-3
  growth at 10 µM: 97%
[10]
  Activity: 34%
[11]
  Activity: 50%
[12]
  Activity: 100%

## Cc1onc(-c2ccccc2)c1C(=O)N[C@@H]1C(=O)N2[C@@H]1SC(C)(C)[C@@H]2C(=O)O [OXACILLIN]
Escherichia coli [13]
  zone of inhibition at 10 µg/mL: 0 mm
Staphylococcus aureus [14]
  zone of inhibition at 10 µg/mL: 21 mm
Mycobacterium [15]
  zone of inhibition at 10 µg/mL: 0 mm
Yamadazyma tenuis [16]
  zone of inhibition at 10 µg/mL: 0 mm
Aspergillus niger [17]
  zone of inhibition at 10 µg/mL: 0 mm

## CCC1C2CCC(C2)C1NC(=O)CSc1nc2ccccc2c2nc(=O)c(-c3ccc(C)cc3)nn12 (centres undefined)
[1]
  Activity: 96%
[2]
  Activity: 120%
[3]
  Activity: 44%
Escherichia coli [5]
  Activity: inactive
Staphylococcus aureus [6]
  Activity: inactive
Mycobacterium [7]
  Activity: inactive
Yamadazyma tenuis [8]
  Activity: inactive
Aspergillus niger [9]
  Activity: inactive
[11]
  Activity: 120%
[12]
  Activity: 110%
[18]
  Activity: 100%
